Results pooled from the literature.
BCHE: Cholinesterase (BCHE, Homo sapiens, UniProt P06276)
Oprk1: Kappa-type opioid receptor (Oprk1, Mus musculus, UniProt P33534)

Compound	target	effect on	action	method	measurement	value
CC(=O)N[C@H]1[C@@H](O[C@@H]2O[C@H](C[C@@H](O)[C@H]3O[C@@H](n4ccc(=O)[nH]c4=O)[C@H](O)[C@@H]3O)[C@H](O)[C@H](O)[C@H]2NC(=O)/C=C/CCCCCCCCCC(C)C)O[C@H](CO)[C@@H](O)[C@@H]1O	UDP-N-acetylglucosamine--dolichyl-phosphate N-acetylglucosaminephosphotransferase (Homo sapiens, UniProt Q9H3H5)	enzyme activity	inhibitor		IC50	1530 nM
C=CCOc1ccc(C(=O)/C=C/c2cccc(F)c2)c(OS(=O)(=O)c2ccc(F)cc2)c1I	BCHE	enzyme activity	inhibitor		IC50	30200 nM
CC(C)[C@@H](CN1CCc2ccccc2C1)NC(=O)c1cccc(-c2cccc(O)c2)c1	Oprk1	ligand displacement		radioligand	Ki	810 nM
COc1cc(/C=C/C(=O)O)ccc1OCc1cn(CC(=O)Nc2ccc(Cl)cc2Cl)nn1	BCHE	enzyme activity	inhibitor	Ellman	IC50	12000 nM
C=CCOc1ccc(C(=O)/C=C/c2ccc(OC)cc2)c(OS(=O)(=O)c2ccc(F)cc2)c1I	BCHE	enzyme activity	inhibitor		IC50	11300 nM
COc1cc2c(cc1OC)CN(CCc1ccc(NC(=O)c3cccc4c(=O)c5cccc(OC)c5[nH]c34)cc1)CC2	Muscarinic acetylcholine receptor M5 (CHRM5, Homo sapiens, UniProt P08912)	cell-free assay			Ki	> 10000 nM
CC(C)c1cc2c(c(O)c1O)[C@@]13CCCC(C)(C)[C@@H]1[C@@H](O)[C@@H]2OC3=O	BCHE	enzyme activity	inhibitor	absorbance	Ki	0.33 nM
CCCC[C@H](NC(C)=O)C(=O)N[C@H]1CC(=O)NCCCC[C@@H](C(=O)N2CCC[C@@H]2C(=O)N[C@@H](C(=O)N2CCC[C@@H]2C(N)=O)C(C)C)NC(=O)[C@H](Cc2c[nH]c3ccccc23)NC(=O)[C@H](CCCNC(=N)N)NC(=O)[C@@H](Cc2ccccc2)NC(=O)[C@@H]2CCCN2C1=O	Melanocortin receptor 4 (MC4R, Homo sapiens, UniProt P32245)	cAMP	agonist		EC50	0.89 nM
CC(C)c1cc2c(c(O)c1O)[C@@]13CCCC(C)(C)[C@@H]1[C@H](OC3=O)[C@H]2O	BCHE	enzyme activity	inhibitor	absorbance	Ki	0.2 nM
CCCC(=O)CC(=O)N[C@H]1CCOC1=O	qscR (Pseudomonas aeruginosa, UniProt G3XD77)	reporter gene	agonist		EC50	13000 nM
CC(C)c1cc2c(c(O)c1O)[C@@]1(C(=O)O)CCCC(C)(C)[C@@H]1CC2	BCHE	enzyme activity	inhibitor		IC50	0.66 nM
C=CCOc1ccc(C(=O)/C=C/c2ccc(OC)cc2)c(O)c1I	BCHE	enzyme activity	inhibitor		IC50	22400 nM
CC(C)c1cc2c(c(O)c1O)[C@@]13CCCC(C)(C)[C@@H]1C[C@@H]2OC3=O	BCHE	enzyme activity	inhibitor	absorbance	Ki	0.3 nM
C=CCOc1ccc(C(=O)/C=C/c2cccc(F)c2)c(OS(C)(=O)=O)c1I	BCHE	enzyme activity	inhibitor		IC50	19200 nM
CC(C)[C@H](CN1CCc2ccccc2C1)NC(=O)Cc1c[nH]c2ccccc12	Oprk1	ligand displacement		radioligand	Ki	2810 nM
COc1c2c(cc3c1-c1c(cc4c(c1OC)OCO4)C[C@H](C)[C@H](C)C3)OCO2	Cocaine esterase (CES2, Homo sapiens, UniProt O00748)	enzyme activity	inhibitor	fluorescence	IC50	1340 nM
